Assay results reported in ChEMBL document CHEMBL1135468 (J Med Chem, 2002).
*1 amine or outer side, *2 acyl side, *3 side chain or, on linkers, in order; H or OH if unused. Where a SMILES comes first, the peptide text is derived from it. Bridges are numbered along the chain shown (N, C = ends). [ ]: non-standard residue; d: D form. The star is where a group is joined. 6FAM = O=C1OC2(c3ccc(O)cc3Oc3cc(O)ccc32)c2cc(C(=O)*)ccc21; X4 = O=C(CC1(S[*:2])CCCCC1)[*:1]; X1 = O=C([C@@H](O)CS[*:2])[*:1]; Orn = NCCC[C@H](N)C(=O)O; Mpa = O=C(O)CCS

How the values were obtained:
Vasopressin V1b receptor = biological target: T1, Vasopressin V1b receptor (Homo sapiens, UniProt P47901); test: Binding affinity towards human Vasopressin V1b receptor
T1 sequence (P47901 whole entry): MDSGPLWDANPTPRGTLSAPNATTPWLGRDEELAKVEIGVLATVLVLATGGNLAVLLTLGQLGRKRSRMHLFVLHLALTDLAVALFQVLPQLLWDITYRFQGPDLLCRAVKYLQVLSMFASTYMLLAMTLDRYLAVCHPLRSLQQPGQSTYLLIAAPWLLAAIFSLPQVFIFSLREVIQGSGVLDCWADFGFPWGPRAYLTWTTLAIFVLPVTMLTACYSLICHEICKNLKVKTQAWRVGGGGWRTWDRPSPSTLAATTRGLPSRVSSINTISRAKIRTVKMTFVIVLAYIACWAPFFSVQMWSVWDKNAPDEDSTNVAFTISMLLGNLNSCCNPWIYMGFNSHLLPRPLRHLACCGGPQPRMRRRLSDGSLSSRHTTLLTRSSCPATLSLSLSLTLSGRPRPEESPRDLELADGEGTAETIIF
Method in brief: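 Competition binding on membranes from CHO cells stably expressing one human receptor, butyrate-treated (5 mM, overnight). Radioligands: OT, 200-250 pM [125I]OTA or 120-180 pM [125I]HO-LVA; V1a, 40-60 pM [125I]HO-LVA; V1b, 1-3 nM [3H]AVP. Competitor 1 pM-1 µM; nonspecific with 1 µM unlabeled ligand; 1 h, 30 °C. Ki by nonlinear least-squares, ≥3 experiments in triplicate.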

Vasopressin V1a receptor = Vasopressin V1a receptor (Homo sapiens, UniProt P37288); test: Binding affinity for human Vasopressin V1a receptor
Sequence of Vasopressin V1a receptor (P37288 whole entry): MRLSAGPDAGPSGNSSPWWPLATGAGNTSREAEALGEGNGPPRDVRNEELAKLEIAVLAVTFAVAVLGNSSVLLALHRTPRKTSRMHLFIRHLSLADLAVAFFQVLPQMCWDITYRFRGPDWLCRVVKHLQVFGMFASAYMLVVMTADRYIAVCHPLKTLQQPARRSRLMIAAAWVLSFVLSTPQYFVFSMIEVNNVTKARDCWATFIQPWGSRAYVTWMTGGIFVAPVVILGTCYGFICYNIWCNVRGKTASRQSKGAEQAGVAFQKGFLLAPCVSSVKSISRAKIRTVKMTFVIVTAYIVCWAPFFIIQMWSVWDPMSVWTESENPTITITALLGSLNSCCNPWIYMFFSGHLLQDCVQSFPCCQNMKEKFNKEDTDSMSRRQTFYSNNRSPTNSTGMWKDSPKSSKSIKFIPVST

Oxytocin receptor = biological target: T2, Oxytocin receptor (Homo sapiens, UniProt P30559); test: Binding affinity for human oxytocin receptor
T2 sequence (P30559 whole entry): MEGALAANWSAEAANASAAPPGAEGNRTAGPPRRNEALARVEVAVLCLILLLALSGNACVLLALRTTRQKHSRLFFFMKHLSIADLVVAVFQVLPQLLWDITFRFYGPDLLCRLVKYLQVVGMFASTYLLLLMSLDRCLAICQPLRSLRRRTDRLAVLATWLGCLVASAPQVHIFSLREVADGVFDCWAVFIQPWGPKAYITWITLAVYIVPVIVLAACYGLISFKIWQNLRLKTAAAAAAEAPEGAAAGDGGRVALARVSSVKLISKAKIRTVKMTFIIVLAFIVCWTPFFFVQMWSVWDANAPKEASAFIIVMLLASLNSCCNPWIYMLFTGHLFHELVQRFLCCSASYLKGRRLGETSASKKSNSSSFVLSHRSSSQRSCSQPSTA

Vasopressin V2 receptor = Vasopressin V2 receptor (Homo sapiens, UniProt P30518); test: Binding affinity towards human Vasopressin V2 receptor
Sequence of Vasopressin V2 receptor (P30518 whole entry): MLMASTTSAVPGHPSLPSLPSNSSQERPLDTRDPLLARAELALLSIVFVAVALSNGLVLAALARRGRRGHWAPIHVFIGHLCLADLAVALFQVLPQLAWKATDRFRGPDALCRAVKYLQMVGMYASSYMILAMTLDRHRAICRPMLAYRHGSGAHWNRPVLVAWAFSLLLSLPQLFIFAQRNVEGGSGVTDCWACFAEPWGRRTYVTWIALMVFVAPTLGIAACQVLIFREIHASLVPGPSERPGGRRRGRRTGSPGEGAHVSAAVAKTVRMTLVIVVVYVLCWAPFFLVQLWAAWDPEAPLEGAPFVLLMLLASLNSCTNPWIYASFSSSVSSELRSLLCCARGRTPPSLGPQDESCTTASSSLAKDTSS
Method in brief: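 Human V2 receptor stably expressed in CHO cells, butyrate-treated (5 mM, overnight); membranes at 5-10 µg protein/assay competed against 1-3 nM [3H]AVP. Fluorescent ligand ranged 1 pM-1 µM; nonspecific binding defined with 1 µM unlabeled ligand. Incubation 1 h at 30 °C. Ki from nonlinear least-squares fit of two independent experiments, each run in triplicate.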

Row | SMILES | Ki (Vasopressin V1b receptor) | Ki (Vasopressin V1a receptor) | Ki (Oxytocin receptor) | Ki (Vasopressin V2 receptor)
1 | CC[C@H](C)[C@@H]1NC(=O)[C@@H](Cc2ccc(O)cc2)NC(=O)CC2(CCCCC2)SSC[C@@H](C(=O)N2CCC[C@H]2C(=O)N[C@@H](CCCNC(=O)c2ccc3c(c2)C2(OC3=O)c3ccc(O)cc3Oc3cc(O)ccc32)C(=O)O)NC(=O)[C@H](CC(N)=O)NC(=O)[C@H]([C@@H](C)O)NC1=O | > 1 µM | 0.656 µM | 0.126 µM | > 10 µM
2 | CC[C@H](C)[C@@H]1NC(=O)[C@H](Cc2ccc(OC)cc2)NC(=O)CC2(CCCCC2)SSC[C@@H](C(=O)N2CCC[C@H]2C(=O)N[C@@H](CCCN)C(=O)N[C@@H](Cc2ccc(O)cc2)C(N)=O)NC(=O)[C@H](CC(N)=O)NC(=O)[C@H]([C@@H](C)O)NC1=O (Y(Me)ITNCP[Orn]Y-NH2; linker N-5 via X4) | > 10 µM | 0.0039 µM | 0.00021 µM | 0.93 µM
3 | CC[C@H](C)[C@@H]1NC(=O)[C@H](Cc2ccc(O)cc2)NC(=O)CCSSC[C@@H](C(=O)N2CCC[C@H]2C(=O)N[C@@H](CCCCNC(=O)c2ccc3c(c2)C2(OC3=O)c3ccc(O)cc3Oc3cc(O)ccc32)C(=O)NCC(N)=O)NC(=O)[C@H](CC(N)=O)NC(=O)[C@H](CCC(N)=O)NC1=O ([Mpa]YIQNCPK(6FAM)G-NH2; disulfide 1-6) | 0.124 µM | 0.057 µM | 0.00029 µM | > 10 µM
4 | CC[C@H](C)[C@@H]1NC(=O)[C@H](Cc2ccc(O)cc2)NC(=O)CCSSC[C@@H](C(=O)N2CCC[C@H]2C(=O)N[C@@H](CCCNC(=O)c2ccc3c(c2)C2(OC3=O)c3ccc(O)cc3Oc3cc(O)ccc32)C(=O)NCC(N)=O)NC(=O)[C@H](CC(N)=O)NC(=O)[C@H](CCC(N)=O)NC1=O ([Mpa]YIQNCP[Orn](6FAM)G-NH2; disulfide 1-6) | 0.393 µM | 0.107 µM | 0.00025 µM | > 10 µM
5 | CC[C@H](C)[C@@H]1NC(=O)[C@H](Cc2ccc(O)cc2)NC(=O)[C@@H](O)CSSC[C@@H](C(=O)N2CCC[C@H]2C(=O)N[C@@H](CCCNC(=O)c2ccc3c(c2)C2(OC3=O)c3ccc(O)cc3Oc3cc(O)ccc32)C(=O)NCC(N)=O)NC(=O)[C@H](CC(N)=O)NC(=O)[C@H](CCC(N)=O)NC1=O (YIQNCP[Orn](6FAM)G-NH2; linker N-5 via X1) | 0.126 µM | 0.0122 µM | 0.00018 µM | –
6 | CC[C@H](C)[C@@H]1NC(=O)[C@H](Cc2ccc(O)cc2)NC(=O)[C@@H](O)CSSC[C@@H](C(=O)N2CCC[C@H]2C(=O)N[C@@H](CCCCNC(=O)c2ccc3c(c2)C2(OC3=O)c3ccc(O)cc3Oc3cc(O)ccc32)C(=O)NCC(N)=O)NC(=O)[C@H](CC(N)=O)NC(=O)[C@H](CCC(N)=O)NC1=O (YIQNCPK(6FAM)G-NH2; linker N-5 via X1) | 0.066 µM | 0.0137 µM | 0.00034 µM | –
